For series [1], the system named is MCF7. The series is described as follows: Antiproliferative activity against human MCF7 cells assessed as inhibition of cell proliferation after 72 hrs by MTT assay. The series is classed as functional, cell-based. Put shortly:
(§1)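 Cells grown as monolayers in DMEM with 10% FBS, 2 mM L-glutamine, penicillin/streptomycin, 37 °C, 5% CO2. Seeded at 5000/well on day 0. Compounds added after 24 h as five serial dilutions (0,01 to 100 µM), DMSO ≤0.1%, then 72 h. MTT read-out converted to percentage growth. IC50 by linear regression; quadruplicates in three experiments.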
On the technique in general: Tetrazolium dyes change colour on reduction, which living cells bring about.

Series [2] is described as follows: (§2) Antiproliferative activity against human SW620 cells assessed as inhibition of cell proliferation after 72 hrs by MTT assay. Type of series: functional, cell-based, SW-620. Put shortly:
as §1

The test system of series [3] is SW-620. The description is as §2. Type of series: functional, cell-based. Put shortly: as §1
The subject of series [4] is HepG2. As to the kind of experiment: Antiproliferative activity against human HepG2 cells assessed as inhibition of cell proliferation after 72 hrs by MTT assay. Type of series: functional, cell-based. Conditions: for IC50: HepG2, 72 h. Put shortly: as §1
Series [5] concerns BJ. The series is described as follows: Antiproliferative activity against human BJ cells assessed as inhibition of cell proliferation after 72 hrs by MTT assay. Type of series: cell-based. To be noted: for inhibition (INH): human. Put shortly: as §1
In series [6] the test system is HeLa. As to the kind of experiment: Antiproliferative activity against human HeLa cells assessed as inhibition of cell proliferation after 72 hrs by MTT assay. Type of series: functional, cell-based. A digest of the protocol: as §1
Series [7] concerns Calf thymus DNA. The series is described as follows: Binding affinity to calf thymus DNA assessed as change in melting temperature at drug/ base pair ratio of 0.5 by spectrophotometry. The series is classed as nucleic-acid assay. Conditions: Bos taurus. Put shortly: (§3)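 CT-DNA absorbance followed at 260 nm from 20 to 100 °C, rising 1 °C per min, in BPE buffer, with or without compound at drug/base-pair ratio 0.25 or 0.5. Tm taken as midpoint of the hyperchromic transition from first-derivative plots. ΔTm is Tm with compound minus Tm of DNA alone.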

Series [8] concerns the target T1, DNA topoisomerase 1 (Homo sapiens) (UniProt P11387).
T1 sequence (whole entry): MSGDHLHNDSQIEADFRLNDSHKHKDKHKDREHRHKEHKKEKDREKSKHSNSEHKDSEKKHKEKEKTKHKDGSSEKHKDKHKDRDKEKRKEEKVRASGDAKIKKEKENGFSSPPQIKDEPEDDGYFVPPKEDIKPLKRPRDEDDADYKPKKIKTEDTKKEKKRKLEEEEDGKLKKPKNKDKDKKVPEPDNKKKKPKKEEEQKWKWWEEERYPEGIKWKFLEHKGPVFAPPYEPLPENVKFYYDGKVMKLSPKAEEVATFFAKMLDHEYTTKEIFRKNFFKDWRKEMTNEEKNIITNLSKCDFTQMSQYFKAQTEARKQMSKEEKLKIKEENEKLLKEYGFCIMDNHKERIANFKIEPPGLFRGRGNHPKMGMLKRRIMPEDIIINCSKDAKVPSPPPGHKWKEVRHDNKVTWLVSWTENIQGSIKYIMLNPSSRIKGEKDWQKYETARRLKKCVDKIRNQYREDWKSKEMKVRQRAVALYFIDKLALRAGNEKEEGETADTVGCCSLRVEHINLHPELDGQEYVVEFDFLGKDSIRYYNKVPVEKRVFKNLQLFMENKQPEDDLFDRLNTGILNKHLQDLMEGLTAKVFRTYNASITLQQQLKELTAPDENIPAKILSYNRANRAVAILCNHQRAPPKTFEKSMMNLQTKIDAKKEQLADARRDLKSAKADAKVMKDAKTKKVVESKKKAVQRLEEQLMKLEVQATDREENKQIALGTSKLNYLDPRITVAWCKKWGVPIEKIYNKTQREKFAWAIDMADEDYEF
The series is described as follows: Inhibition of human topoisomerase 1 assessed as topoisomerase poison activity by measuring generation of open circular DNA using supercoiled pUC19 DNA at 5 to 50 uM by agarose gel electrophoresis. A digest of the protocol:
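Supercoiled pUC19 plasmid was incubated with human topoisomerase I and graded compound concentrations. Reactions were stopped with SDS and proteinase K. DNA forms were resolved on 1% agarose in TBE (2 h, 120 V), post-stained with ethidium bromide and photographed under UV. Poisoning was read as appearance of nicked DNA, with camptothecin as the positive control.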

In series [9] the test system is Nucleic Acid. The series is described as follows: Induction of DNA intercalation in supercoiled pUC19 DNA in presence of human topoisomerase 1 assessed as effect on topoisomerase 1-mediated DNA relaxation at 5 to 50 uM by agarose gel electrophoresis. Conditions: Escherichia coli. The series is classed as nucleic-acid assay. Put shortly: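 Supercoiled pUC19 incubated with human topoisomerase I and graded compound concentrations. Stopped with SDS/proteinase K. DNA forms resolved on 1% agarose in TBE, 2 h at 120 V, stained post-run with ethidium bromide and viewed under UV. Camptothecin was the topo I poison control.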

The subject of series [10] is Calf thymus DNA. As to the kind of experiment: Binding affinity to calf thymus DNA at 50 uM circular dichroism spectroscopy. To be noted: Bos taurus. Type of series: nucleic-acid assay. Put shortly: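 CD spectra recorded from 480 to 230 nm, 10 mm path, 20 °C, in BPE buffer. CT-DNA (50 µM) incubated with compound rising from 1 to 60 µM or to 80 µM. Compound without DNA served as the control for intrinsic CD.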

In series [11] the test system is Calf thymus DNA. The series is described as follows: Binding affinity to calf thymus DNA assessed as change in melting temperature at drug/ base pair ratio of 0.25 by spectrophotometry. The series is classed as nucleic-acid assay. To be noted: Bos taurus. A digest of the protocol:
as §3

For orientation: IC50 means the concentration needed to halve the response being measured. A word on the ΔTm: it is the change in melting temperature against a reference sample.

The source made the active and inactive calls. The rule behind the calls is not given here.

Consider `Nc1ccc(/N=C2\c3ccccc3CN2c2ccc(N)nc2)cn1`, for which the inhibition result in [1], in [3], in series [4] and in [6] was “Dose-dependent effect” in each case. In addition, the IC50 in [1] (Homo sapiens, MCF7, 72 h) was 80.7 µM; in series [2] (Homo sapiens, SW-620, 72 h), greater than 100 µM; in [4] it was 88.9 µM; in series [5] (Homo sapiens, BJ, 72 h), greater than 100 µM; in series [6] (Homo sapiens, HeLa, 72 h) it was greater than 100 µM. In series [5] (bj, 72 h), the “inhibition (INH)” value is listed as “Dose-dependent effect”.
On to `CC(=O)Nc1ccc(/N=C2\c3ccccc3CN2c2ccc(NC(C)=O)nc2)cn1`, for which, in series [7], the ΔTm was determined as 0 °C. Further, in series [8], the inhibition result is “inactive”. Further, in series [9], the result was inactive. Moreover, the inhibition result in [1], in series [3], in [4] and in series [6] was “Dose-dependent effect” throughout. Further, the IC50 in series [1] (Homo sapiens, MCF7, 72 h) is 16 µM; in series [2] (Homo sapiens, SW-620, 72 h) it was greater than 100 µM; in series [4] it was 30.4 µM; in series [5] (Homo sapiens, BJ, 72 h), greater than 100 µM; in [6] (Homo sapiens, HeLa, 72 h), greater than 100 µM. For the same molecule, in series [5] (bj, 72 h), the “inhibition (INH)” value is reported as “Dose-dependent effect”.
As for `CC(C)NC(=N)c1ccc(/N=C2\c3ccccc3CN2c2ccc(C(=N)NC(C)C)cn2)nc1.Cl`, the ΔTm in series [7] came out at 4.4 °C. Also, the result in [10] was inactive. Besides, in series [8], the inhibition result was “inactive”. For the same molecule, the inhibition entry in series [1], in series [3], in series [4] and in series [6] was “Dose-dependent effect” throughout. The half-maximal inhibitory concentration (IC50) in series [1] (Homo sapiens, MCF7, 72 h) was greater than 100 µM; in [2] (Homo sapiens, SW-620, 72 h), greater than 100 µM; in [4] it was greater than 100 µM; in [5] (Homo sapiens, BJ, 72 h), greater than 100 µM; in series [6] (Homo sapiens, HeLa, 72 h), greater than 100 µM. In addition, the “inhibition (INH)” value in series [5] (bj, 72 h) is reported as “Dose-dependent effect”.
For the molecule `Cl.Nc1ccc(/N=C2\c3ccccc3CN2c2ccc(N)cc2)cc1`, the IC50 in series [1] (mcf7) is 0.73 µM; in series [2] (sw-620), 51.1 µM; in series [5] (bj), 80.5 µM; in series [6] (hela) it was 62.4 µM. Moreover, the “inhibition (INH)” value in series [5] (bj, 72 h) is on record as “Dose-dependent effect”.
Consider `Nc1ccc(/N=C2\c3ccccc3CN2c2ccc(N)cc2)cc1` [listing 1 of 2 here], for which the IC50 in series [1] (mcf7) is 0.05 µM; in series [2] (Homo sapiens, SW-620, 72 h) it was greater than 100 µM; in series [4] it was greater than 100 µM; in series [5] (Homo sapiens, BJ, 72 h), greater than 100 µM; in [6] (Homo sapiens, HeLa, 72 h), greater than 100 µM. Also, the “inhibition (INH)” value in series [5] (bj, 72 h) is recorded as “Dose-dependent effect”.
On to `CN(C)c1ccc(/N=C2\c3ccccc3CN2c2ccc(N(C)C)cc2)cc1`, for which the inhibition result in series [1], in series [3], in series [4] and in [6] was “Dose-dependent effect” each time. For the same molecule, the half-maximal inhibitory concentration (IC50) in [1] (Homo sapiens, MCF7, 72 h) is 8.99 µM; in series [2] (Homo sapiens, SW-620, 72 h), greater than 100 µM; in [4], 82.3 µM; in [5] (Homo sapiens, BJ, 72 h) it was greater than 100 µM; in series [6] (Homo sapiens, HeLa, 72 h), 92.5 µM. Besides, the “inhibition (INH)” value in series [5] (bj, 72 h) is on record as “Dose-dependent effect”.
With `Cl.N=C(N)c1ccc(N2Cc3ccccc3C2=O)nc1`, the inhibition entry in series [1], in series [3], in series [4] and in [6] was “Dose-dependent effect” throughout. Moreover, the IC50 in series [1] (Homo sapiens, MCF7, 72 h) worked out at 35.6 µM; in series [2] (Homo sapiens, SW-620, 72 h), 44.8 µM; in [4] it was 40.6 µM; in series [5] (Homo sapiens, BJ, 72 h), 15.8 µM; in [6] (Homo sapiens, HeLa, 72 h), 60 µM. Besides, in series [5] (bj, 72 h), the “inhibition (INH)” value is “Dose-dependent effect”.
For `N#Cc1ccc(/N=C2\c3ccccc3CN2c2ccc(C#N)nc2)cn1`, the inhibition result in [1], in [3], in [4] and in series [6] was “Dose-dependent effect” each time. Further, the IC50 in [1] (Homo sapiens, MCF7, 72 h) amounted to 40.5 µM; in series [2] (Homo sapiens, SW-620, 72 h), 83.8 µM; in series [4] it was 5.51 µM; in series [5] (Homo sapiens, BJ, 72 h) it was 9 µM; in series [6] (Homo sapiens, HeLa, 72 h), 4.46 µM. Besides, the “inhibition (INH)” value in [5] (bj, 72 h) is on record as “Dose-dependent effect”.
Consider `Cl.N=C(N)c1ccc(/N=C2\c3ccccc3CN2c2ccc(C(=N)N)nc2)cn1`, for which the ΔTm in series [11] worked out at 8.8 °C; in series [7], 14.6 °C. For the same molecule, the result in series [10] and in series [9] was Active. The inhibition result in series [8] was “inactive”. Further, the inhibition entry in series [1], in [3], in series [4] and in [6] was “Dose-dependent effect” in each case. For the same molecule, the IC50 was 42.1 µM in series [1] (Homo sapiens, MCF7, 72 h); greater than 100 µM in series [2] (Homo sapiens, SW-620, 72 h); 33.9 µM in [4]; greater than 100 µM in series [5] (Homo sapiens, BJ, 72 h); 68.8 µM in series [6] (Homo sapiens, HeLa, 72 h). For the same molecule, the “inhibition (INH)” value in series [5] (bj, 72 h) is “Dose-dependent effect”.
With `Nc1ccc(/N=C2\c3ccccc3CN2c2ccc(N)cc2)cc1` [listing 2 of 2 here], the ΔTm in series [7] turned out to be 0 °C. Besides, the inhibition entry in series [8] is “inactive”. Moreover, the result in [9] was inactive. Moreover, the inhibition entry in series [1], in [3], in [4] and in series [6] was “Dose-dependent effect” in each case.
For `CC(C)NC(=N)c1ccc(N2Cc3ccccc3C2=O)nc1.Cl`, the inhibition result in [1], in series [3], in series [4] and in series [6] was “Dose-dependent effect” in each case. In addition, the IC50 is 6.43 µM in [1] (Homo sapiens, MCF7, 72 h); 79.9 µM in [2] (Homo sapiens, SW-620, 72 h); 51.5 µM in series [4]; 18.1 µM in [5] (Homo sapiens, BJ, 72 h); greater than 100 µM in series [6] (Homo sapiens, HeLa, 72 h). Besides, the “inhibition (INH)” value in series [5] (bj, 72 h) is “Dose-dependent effect”.
With `CC(=O)Nc1ccc(/N=C2\c3ccccc3CN2c2ccc(NC(C)=O)cc2)cc1`, the inhibition result in series [1], in series [3], in series [4] and in series [6] was “Dose-dependent effect” in each case. Moreover, the IC50 was 38.2 µM in [1] (Homo sapiens, MCF7, 72 h); greater than 100 µM in series [2] (Homo sapiens, SW-620, 72 h); 71 µM in [4]; 92.4 µM in [5] (Homo sapiens, BJ, 72 h); greater than 100 µM in series [6] (Homo sapiens, HeLa, 72 h). Besides, the “inhibition (INH)” value in series [5] (bj, 72 h) is “Dose-dependent effect”.

Source of the values: ChEMBL document CHEMBL3352181, “Novel phenyl and pyridyl substituted derivatives of isoindolines: Synthesis, antitumor activity and DNA binding features” (Eur J Med Chem, 2014).
